Test [1] can be described thus: inhibitors of TNFa-induced NFkB p65 translocation, primary screen, imaging, HUVEC, MLSMR starter and 10KST1 sets (AID 438;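 active means inhibition above 20% together with a positive visual image hit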;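 further: compound added about 3h40 before a 20 min TNFalpha stimulation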;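 on inhibition: signal is the nuclear over cytoplasmic p65 intensity ratio per well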). The following applies: HUVEC TNFa-induced p65 nuclear translocation; cell count: measured here: nuclei count (cytotoxicity indicator), at 2.08 µM unless noted; inhibition: at 2 µM, stronger effect = higher value unless noted.
Test [2] is described as follows: inhibitors of E-selectin induction by TNFa, primary screen, imaging, HUVEC, immunofluorescence, MLSMR starter and 10KST1 sets (AID 487;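 active means visually confirmed hit in the image check and inhibition above 20%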;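 on inhibition: signal is fraction of cell area covered by stained E-selectin grains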;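 on nuclei count: 100% = median nuclei count of all wells on the same plate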). The following applies: HUVEC TNFalpha-induced E-selectin immunofluorescence imaging, at 2 µM; inhibition: stronger effect = higher value; nuclei count: measured here: cell number, toxicity.
Test [3] can be described thus: DUSP6 inhibitors restoring Erk phosphorylation by chemical complementation, primary imaging in DUSP6-transfected HeLa (AID 609;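 active means compounds giving at least 50% inhibition in the cell-based MKP-3 phosphatase rescue imaging test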;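 on inhibition: phospho-Erk level distribution per well compared with pooled transfected vehicle control wells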). The following applies: HeLa MKP-3 transfected, phospho-Erk imaging KS statistic, at 10 µM.
Test [4] has as its target Dual specificity protein phosphatase 6 (Homo sapiens) (UniProt Q16828). The description is as above. The following applies: HeLa MKP-3 transfected, phospho-Erk imaging KS statistic, at 10 µM, stronger effect = higher value.
Test [5] has as its target Voltage-gated potassium channel subunit beta-2 (Rattus norvegicus) (UniProt P62483). The experiment in a line: KvBeta enzyme negative modulators, primary screen, biochemical, NADPH fluorescence (AID 622;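 active means fluorescence slope higher than the sample average by over 3 SD, cut at about -0.22 in these data, passing the limit was not always enough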;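 further: slope of raw intensity against log time taken from 70 to 1610 s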). The following applies: recombinant KvBeta, 4-cyanobenzaldehyde reduction, at 10 µM, stronger effect = higher value.
Test [6] has the same target. The test can be described thus: KvBeta positive modulators, primary screen, biochemical, NADPH fluorescence (AID 623;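 active means NADPH fluorescence slope more negative than the mean of all samples by about 3 SD, 99.7% confidence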;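 further: fluorescence intensity change per second fitted from 20 to 320 s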). The following applies: Recombinant KvBeta, NADPH fluorescence decrease slope, 10 min; at 10 µM; stronger effect = lower value.
For test [7], the target named is Alpha-2C adrenergic receptor (Homo sapiens) (UniProt P18825). The test can be described thus: modulators of alpha2C/GIRK thallium flux, primary screen, cell-based, HEK293 alpha2C/GIRK1/2 (AID 624).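 Further: slope of fluorescence ratio to pre-addition baseline per second over 15 to 24 s.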 The following applies: thallium flux BTC fluorescence, at 10 µM, actives lie on both sides.
Alpha-2C adrenergic receptor (Homo sapiens), sequence (P18825 whole entry, looked up): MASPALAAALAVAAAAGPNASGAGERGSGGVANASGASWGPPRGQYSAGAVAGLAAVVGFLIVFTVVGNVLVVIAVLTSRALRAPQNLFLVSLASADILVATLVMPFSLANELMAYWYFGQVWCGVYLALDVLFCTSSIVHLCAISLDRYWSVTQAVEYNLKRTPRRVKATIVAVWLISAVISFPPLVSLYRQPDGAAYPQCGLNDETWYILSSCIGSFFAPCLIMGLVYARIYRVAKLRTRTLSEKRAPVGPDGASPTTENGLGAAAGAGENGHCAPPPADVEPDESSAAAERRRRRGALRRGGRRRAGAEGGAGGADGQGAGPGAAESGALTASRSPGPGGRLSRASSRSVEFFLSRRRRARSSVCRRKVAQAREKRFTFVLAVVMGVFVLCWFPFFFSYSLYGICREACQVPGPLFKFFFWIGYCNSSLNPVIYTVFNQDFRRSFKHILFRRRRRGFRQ
A short description of test [8]: inhibitors of larval lipid processing in zebrafish, primary screen, whole organism, PED6 fluorescence, gall bladder and intestine (AID 686;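 active means a full or partial loss of lipid-probe fluorescence in the fish gall bladder, intestine or both, judged by eye; inactive means no fluorescence loss, or compound toxic to the fish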;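 further: larvae 5 to 7 days old with five fish per well; signal comes from phospholipase A2 cleavage of quenched PED6 carried via bile; overnight exposure to compound and PED6 before scoring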). The following applies: Zebrafish larvae PED6 lipid processing, fluorescence scoring. The method, boiled down: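 Also added: quenched phospholipase substrate PED6, 100 nM final, ingested by larvae; System: zebrafish larvae, 5-7 d; Quantity: 5 larvae per well; Compound: 20 µM single dose; Schedule: overnight compound and PED6 incubation; Read-out: visual per-well fluorescence inhibition score; Measured by: By-eye fluorescence microscopy; Medium: E3.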

Test [9] in a line: inhibitors of Chlamydomonas gravitaxis, primary screen, whole organism, Chlamydomonas reinhardtii, WT vs cilia-less mutant, absorbance, 96-well (AID 463189;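 active means inhibition at or above 50% relative to wild type and mutant plate controls; inactive means inhibition below 50%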;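 further: 0% = wild type cc124 cells in DMSO and 100% = ciliumless bld1 mutant cells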). The following applies: OD600 absorbance, 2 days, at 10 µM, stronger effect = higher value.
[10] abbreviates: measured here: cell density z-score.
Where [11] appears, read: measured here: nuclear c-Myc green intensity z-score.
Setting [12] is: measured here: nuclear pErk red intensity z-score, stronger effect = higher value.

The source made the active and inactive calls.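 How the source made its calls, unless noted: active means fluorescence slope after compound addition differing from the mean of all screened samples at 99.7% confidence, in either direction; inactive means the rest.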

Dual specificity protein phosphatase 6 (Homo sapiens), sequence (Q16828 whole entry, looked up): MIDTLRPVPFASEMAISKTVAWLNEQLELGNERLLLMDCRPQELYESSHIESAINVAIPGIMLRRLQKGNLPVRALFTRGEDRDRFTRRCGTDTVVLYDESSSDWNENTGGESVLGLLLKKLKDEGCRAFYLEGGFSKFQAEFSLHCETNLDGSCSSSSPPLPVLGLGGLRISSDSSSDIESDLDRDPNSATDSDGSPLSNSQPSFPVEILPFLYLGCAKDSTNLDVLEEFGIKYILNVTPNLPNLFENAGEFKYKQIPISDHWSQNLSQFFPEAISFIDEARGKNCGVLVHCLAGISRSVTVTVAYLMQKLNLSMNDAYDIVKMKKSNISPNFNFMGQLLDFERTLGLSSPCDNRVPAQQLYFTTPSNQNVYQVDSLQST
Voltage-gated potassium channel subunit beta-2 (Rattus norvegicus), sequence (P62483 whole entry, looked up): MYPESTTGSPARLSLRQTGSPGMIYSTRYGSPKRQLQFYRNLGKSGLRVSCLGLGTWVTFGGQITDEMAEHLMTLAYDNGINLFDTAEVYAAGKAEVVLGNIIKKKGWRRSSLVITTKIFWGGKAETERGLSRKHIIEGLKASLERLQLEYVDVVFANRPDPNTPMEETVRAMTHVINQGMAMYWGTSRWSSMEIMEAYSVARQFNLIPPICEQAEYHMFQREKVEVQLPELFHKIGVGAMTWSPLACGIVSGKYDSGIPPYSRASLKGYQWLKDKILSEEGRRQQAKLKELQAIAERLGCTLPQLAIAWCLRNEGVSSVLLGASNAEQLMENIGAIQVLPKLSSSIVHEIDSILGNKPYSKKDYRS

Molecule `CC(=O)OC1(Cc2ccccc2)CN2CCC1c1ccccc12` (stereo not drawn) displayed a cell count in test [1] of 574. The inhibition in test [1] was -15.2% (inactive); in test [2] it was -118% (inactive); in test [4], -9.91% (inactive); in test [9] it was 14.3% (inactive). The molecule further returned a nuclei count in test [2] of 130%. The figures for the z-score in test [3] (setting [10]), in test [3] (setting [11]) and in test [3] (setting [12]) were 0.311, -0.615 and 0.994, respectively. The fluorescence slope in test [5] was -0.516 (inactive). Further, in test [6], the NADPH fluorescence slope was -4e-05 (inactive). Besides, the slope in [7] was 0.00421 (inactive). For the same molecule, in test [8], the molecule was classed as inactive.

`CCOC(=O)[C@]1(C#N)[C@@H]2C=CC(C(C)=O)=CN2[C@@H](C(N)=O)[C@@H]1c1ccsc1`: the cell count in test [1] turned out to be 560. Besides, the inhibition in test [1] is -5.3% (inactive); in [2], -130% (inactive); in test [4] it was -2.91% (inactive); in test [9], 13.7% (inactive). The nuclei count in test [2] amounted to 212%. The z-score in test [3] (setting [10]) is 0.77; in [3] (setting [11]), 0.227; in test [3] (setting [12]) it was -0.321. The fluorescence slope in test [5] was -0.358 (inactive). In addition, the NADPH fluorescence slope in [6] is -1.4e-05 (inactive). The slope in [7] is -0.00125 (inactive). For the same molecule, in test [8], the outcome was inactive.

In turn, `O=C(Nc1ccncc1)c1c(O)c2ccccc2n(Cc2ccccc2)c1=O` returned a cell count in test [1] of 544. In addition, the inhibition in [1] is -4.5% [at 2 µM, stronger effect = higher value, 0% TNFa-plus-vehicle, 100% no-TNFa wells] (inactive); in test [2], -23.1% (inactive); in [4] it was 10.5% [cells stimulated with TPA for 15 min] (inactive); in test [9], 30.8% (inactive). In addition, the nuclei count in [2] came to 145%. Besides, the z-score in [3] (measured here: cell density z-score, cells stimulated with TPA for 15 min) was -0.126; in test [3] (measured here: nuclear c-Myc green intensity z-score, cells stimulated with TPA for 15 min), -1.62; in test [3] (measured here: nuclear pErk red intensity z-score, stronger effect = higher value, cells stimulated with TPA for 15 min), -0.473. In addition, the fluorescence slope in test [5] is -0.32 (inactive). For the same molecule, the NADPH fluorescence slope in test [6] was 2.5e-05 (inactive). For the same molecule, in test [7], the slope was 0.00467 (inactive). In [8], the outcome was “inactive [screened at 20 µM (by protocol)]”.

On to `O=c1[nH]c(=O)n(C2CCCCC2)c(O)c1C=NCCCn1ccnc1`, for which the cell count in test [1] came to 684. Further, the inhibition in [1] is -20.4% (inactive); in test [2] it was -84.3% (inactive); in test [4], 6.04% (inactive); in [9], 0.521% (inactive). In test [2], this molecule came in with a nuclei count of 153%. The z-score was 1.04 in test [3] (setting [10]), -1.34 in [3] (setting [11]) and -0.814 in test [3] (setting [12]). For the same molecule, in [5], the fluorescence slope was -0.428 (inactive). The NADPH fluorescence slope in test [6] is 6.8e-06 (inactive). Further, the slope in test [7] is 0.00637 (inactive). The molecule was classed as inactive in test [8].

`CCOC(=O)[C@@]1(C#N)[C@@H]2C=CC(C(N)=O)=CN2[C@@H](C(N)=O)[C@@H]1c1cccc(Cl)c1` yielded a cell count in test [1] of 359. Besides, the inhibition in test [1] was -11.1% (inactive); in [2] it was -137% (inactive); in test [4], 11.4% (inactive); in [9], 24.1% (inactive). In test [2], this molecule gave a nuclei count of 133%. Besides, the z-score is 1.68 in test [3] (setting [10]), -1.47 in test [3] (setting [11]) and -0.2 in test [3] (setting [12]). In test [5], the fluorescence slope was -0.368 (inactive). In addition, the NADPH fluorescence slope in test [6] was -1e-05 (inactive). For the same molecule, in test [7], the slope is 0.00498 (inactive). In addition, in test [8], the call was inactive.

In test [1], `CC1(C)CC(=O)C(C=NCCN2CCN(C(=O)Cc3ccc(F)cc3)CC2)=C(O)C1` gave a cell count of 580. Besides, the inhibition in test [1] was 5.6% (inactive); in test [2], -57.7% (inactive); in test [4] it was 17.8% (inactive); in test [9] it was -8.15% (inactive). The same molecule returned a nuclei count in test [2] of 140%. Moreover, the results for the z-score in test [3] (setting [10]), in [3] (setting [11]) and in test [3] (setting [12]) were 0.866, 1.58 and -0.927, respectively. In addition, the fluorescence slope in test [5] was -0.481 (inactive). For the same molecule, the NADPH fluorescence slope in test [6] is -3.6e-05 (inactive). In addition, the slope in test [7] is 0.00584 (inactive). The result in test [8] was inactive.

One may read the inhibition as the drop in the measured response relative to a control, in per cent.

Values taken from PubChem BioAssay.
